Laboratory results: ChEMBL document CHEMBL2424628, “Discovery of potent and selective nonsteroidal indazolyl amide glucocorticoid receptor agonists” (Bioorg Med Chem Lett, 2013)

Assays:
Glucocorticoid receptor [1] = target: T1, Glucocorticoid receptor (Homo sapiens, UniProt P04150); experiment: Agonist activity at glucocorticoid receptor in human A549 cells assessed as inhibition of PMA-induced AP-1 activation by luciferase reporter gene assay; type: cell-based
T1 sequence (P04150 whole entry): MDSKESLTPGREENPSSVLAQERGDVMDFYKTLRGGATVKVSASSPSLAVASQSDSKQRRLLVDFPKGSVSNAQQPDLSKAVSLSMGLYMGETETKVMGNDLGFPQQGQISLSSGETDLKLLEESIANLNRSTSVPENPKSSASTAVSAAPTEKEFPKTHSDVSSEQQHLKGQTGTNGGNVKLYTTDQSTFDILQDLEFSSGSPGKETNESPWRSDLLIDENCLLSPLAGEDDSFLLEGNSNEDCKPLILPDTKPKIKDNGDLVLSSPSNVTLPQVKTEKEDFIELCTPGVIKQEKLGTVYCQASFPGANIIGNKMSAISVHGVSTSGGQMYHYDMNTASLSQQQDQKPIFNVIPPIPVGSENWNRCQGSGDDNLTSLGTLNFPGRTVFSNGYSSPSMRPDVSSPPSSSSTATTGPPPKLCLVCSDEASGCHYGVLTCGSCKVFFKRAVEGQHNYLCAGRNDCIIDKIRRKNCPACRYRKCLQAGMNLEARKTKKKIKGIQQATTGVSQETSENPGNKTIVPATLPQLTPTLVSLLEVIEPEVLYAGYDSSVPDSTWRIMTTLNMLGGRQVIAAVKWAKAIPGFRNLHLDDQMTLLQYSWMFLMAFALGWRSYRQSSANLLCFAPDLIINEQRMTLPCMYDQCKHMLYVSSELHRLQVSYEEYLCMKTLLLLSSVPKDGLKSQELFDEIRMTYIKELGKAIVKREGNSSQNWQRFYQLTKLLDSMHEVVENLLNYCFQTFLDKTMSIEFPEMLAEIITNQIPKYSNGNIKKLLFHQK

Glucocorticoid receptor [2] = target: T1, Glucocorticoid receptor; experiment: Binding affinity to glucocorticoid receptor (unknown origin) by fluorescence polarization assay
Androgen receptor = target: T2, Androgen receptor (Homo sapiens, UniProt P10275); experiment: Binding affinity to androgen receptor (unknown origin) by fluorescence polarization assay
T2 sequence (P10275 whole entry): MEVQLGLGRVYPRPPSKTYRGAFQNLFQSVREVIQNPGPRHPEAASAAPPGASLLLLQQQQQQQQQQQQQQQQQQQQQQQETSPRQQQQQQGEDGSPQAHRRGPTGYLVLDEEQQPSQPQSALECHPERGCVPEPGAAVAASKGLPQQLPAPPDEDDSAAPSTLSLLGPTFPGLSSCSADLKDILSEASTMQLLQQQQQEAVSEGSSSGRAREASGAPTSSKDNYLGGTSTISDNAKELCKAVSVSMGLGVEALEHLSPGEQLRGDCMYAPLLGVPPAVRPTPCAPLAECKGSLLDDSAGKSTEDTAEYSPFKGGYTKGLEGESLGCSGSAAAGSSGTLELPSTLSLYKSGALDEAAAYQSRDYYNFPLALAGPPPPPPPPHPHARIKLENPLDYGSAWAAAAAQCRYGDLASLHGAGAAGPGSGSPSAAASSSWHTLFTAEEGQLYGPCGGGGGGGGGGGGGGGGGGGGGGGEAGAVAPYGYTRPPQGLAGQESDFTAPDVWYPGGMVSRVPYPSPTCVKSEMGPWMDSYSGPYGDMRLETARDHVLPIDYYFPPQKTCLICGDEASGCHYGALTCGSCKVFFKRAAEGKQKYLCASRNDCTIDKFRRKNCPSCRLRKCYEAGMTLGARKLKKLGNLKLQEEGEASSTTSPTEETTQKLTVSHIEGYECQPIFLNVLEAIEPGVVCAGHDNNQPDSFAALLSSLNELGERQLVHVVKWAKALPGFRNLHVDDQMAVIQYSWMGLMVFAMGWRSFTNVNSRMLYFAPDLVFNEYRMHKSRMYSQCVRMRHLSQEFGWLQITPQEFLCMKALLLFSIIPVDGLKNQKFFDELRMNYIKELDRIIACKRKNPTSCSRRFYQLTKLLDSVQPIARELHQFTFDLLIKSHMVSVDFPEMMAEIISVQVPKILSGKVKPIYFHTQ
Method in brief: (§1)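 Fluorescence polarization competition between test compound and a fluorescently labeled ligand for full-length receptor or its ligand binding domain. IC50 from a four-parameter logistic fit of the polarization signal, converted to Ki with Cheng–Prusoff […]. Means of duplicate experiments.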

[3] = target: T3, Glucocorticoid receptor (Homo sapiens) (UniProt P04150); experiment: Agonist activity at glucocorticoid receptor in human A549 cells assessed as inhibition of PMA-induced AP-1 activation by luciferase reporter gene assay relative to dexamethasone; type: cell-based
T3 sequence (whole entry): T1 sequence (P04150 whole entry)
Method in brief: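 A549 lung epithelial cells stably carrying a luciferase reporter with 5 copies of the AP-1 response element; AP-1 induced with PMA (15 ng/ml). Compound inhibition of induction read as decreased luciferase. […] Means of two or more experiments in triplicate.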

Homo sapiens = organism: Homo sapiens; experiment: Selectivity ratio of Ki for progesterone receptor (unknown origin) to Ki for glucocorticoid receptor (unknown origin)
Progesterone receptor = target: T4, Progesterone receptor (Homo sapiens, UniProt P06401); experiment: Binding affinity to progesterone receptor (unknown origin) by fluorescence polarization assay; method in brief: as §1
T4 sequence (P06401 whole entry): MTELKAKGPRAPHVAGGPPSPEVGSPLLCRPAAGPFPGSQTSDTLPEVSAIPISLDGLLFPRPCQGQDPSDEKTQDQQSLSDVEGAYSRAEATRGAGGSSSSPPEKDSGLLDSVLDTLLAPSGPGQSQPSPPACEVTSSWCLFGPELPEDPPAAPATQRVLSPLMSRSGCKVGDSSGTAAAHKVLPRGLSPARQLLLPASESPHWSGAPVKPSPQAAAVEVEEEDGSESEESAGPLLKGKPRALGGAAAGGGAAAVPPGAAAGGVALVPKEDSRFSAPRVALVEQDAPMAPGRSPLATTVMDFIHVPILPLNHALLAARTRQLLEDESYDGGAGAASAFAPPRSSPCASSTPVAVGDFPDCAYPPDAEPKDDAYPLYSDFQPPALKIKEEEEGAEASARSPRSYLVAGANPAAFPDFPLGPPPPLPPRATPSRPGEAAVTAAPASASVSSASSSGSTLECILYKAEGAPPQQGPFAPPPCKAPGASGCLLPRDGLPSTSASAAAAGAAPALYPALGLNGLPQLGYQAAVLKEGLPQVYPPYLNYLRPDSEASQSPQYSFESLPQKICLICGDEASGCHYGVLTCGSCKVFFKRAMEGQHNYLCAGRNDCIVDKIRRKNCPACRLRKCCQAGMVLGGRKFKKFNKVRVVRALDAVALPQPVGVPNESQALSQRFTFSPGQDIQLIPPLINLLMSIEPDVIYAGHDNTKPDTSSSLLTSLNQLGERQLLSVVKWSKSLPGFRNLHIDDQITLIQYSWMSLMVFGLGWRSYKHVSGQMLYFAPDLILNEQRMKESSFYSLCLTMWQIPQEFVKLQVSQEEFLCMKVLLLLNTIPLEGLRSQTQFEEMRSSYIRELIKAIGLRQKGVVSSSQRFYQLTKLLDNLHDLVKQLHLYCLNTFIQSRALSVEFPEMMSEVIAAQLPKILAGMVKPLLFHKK

EC50 (Glucocorticoid receptor [1]) [nM]	Ki (Glucocorticoid receptor [2]) [nM]	Ki (Androgen receptor) [µM]	Efficacy [3] [%]	Ratio Ki (Homo sapiens)	Ki (Progesterone receptor) [nM]	SMILES
92	6.7	> 25	50	10	56	CC(C)(C(=O)Nc1nncs1)[C@H](c1ccccc1)c1ccc2c(cnn2-c2ccc(F)cc2)c1
2.4	5.1	> 25	93	10	107	CC(C)(C(=O)Nc1nncs1)[C@@H](c1ccccc1)c1ccc2c(cnn2-c2ccc(F)cc2)c1
